Compound activity from PubChem.
Rows were chosen to be rich in hits. Some 2.6% of all compounds tested hit in one or more screens of this group.
SENP1 FRET inh = human SENP1 catalytic domain inhibitors, primary screen, biochemical, FRET, uHTS; Sentrin-specific protease 1 (Homo sapiens), Q9P0U3; recombinant SENP1 catalytic domain, CyPet-SUMO1-YPet FRET cleavage; inhibition, % at 10 µM; 360,000 compounds, 0.21% hits;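 active = inhibition at least 30% at 10 µM, raw YFP signal under a set limit, fluorescence ratio 0.5 to 1.5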;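 also: 0% = enzyme with DMSO and 100% = no enzyme wells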
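Test system: recombinant human SENP1 catalytic domain, His6-tagged / Medium: pH 8 Tris buffer with EDTA, NaCl, BME, BSA, NP40, catalase / Also added: SUMO1 FRET substrate flanked by Cypet and Ypet, 25 nM / Times: 50 min reaction at room temperature / Signal: FRET, CFP and YFP emission / Control set: no-enzyme low control and enzyme-plus-DMSO high control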
SENP8 block-1 = human SENP8 protease inhibitors, primary screen, biochemical, fluorescence, Nedd8 protein substrate, uHTS | Sentrin-specific protease 8 (Homo sapiens), Q96LD8 | recombinant SENP8 | inhibition, % at 20 µM | 360,000 compounds, 0.64% hits | AID 602440, 2012; in the data active = inhibition mostly above about 40%, no sharp cut-off; inactive = mostly below about 27%
Platelet DG rel = inhibitors of platelet dense granule secretion, primary screen, cell-based, MLPCN, human platelets; human platelet-rich plasma, SFLLRN dense granule ATP release, luminescence; 300,000 compounds, 0.22% hits; inhibition, %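 (compounds screened at 7.5 µM in platelet-rich plasma)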;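 active = mean replicate score, as percent of positive control, at or above 50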
SENP6 inh = SENP6 protease inhibitors, primary screen, biochemical, luminescence, uHTS | inhibition, % at 10 µM | 330,000 compounds, 1.8% hits | Recombinant SENP6 catalytic domain, aminoluciferin luminescence;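 active = inhibition above about 50% at the single tested dose, limit read from the data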;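 also: plate controls were DMSO wells with enzyme for no effect and DMSO wells lacking enzyme for full effect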
Target sequence (Q9GZR1 628-1112 limits assumed): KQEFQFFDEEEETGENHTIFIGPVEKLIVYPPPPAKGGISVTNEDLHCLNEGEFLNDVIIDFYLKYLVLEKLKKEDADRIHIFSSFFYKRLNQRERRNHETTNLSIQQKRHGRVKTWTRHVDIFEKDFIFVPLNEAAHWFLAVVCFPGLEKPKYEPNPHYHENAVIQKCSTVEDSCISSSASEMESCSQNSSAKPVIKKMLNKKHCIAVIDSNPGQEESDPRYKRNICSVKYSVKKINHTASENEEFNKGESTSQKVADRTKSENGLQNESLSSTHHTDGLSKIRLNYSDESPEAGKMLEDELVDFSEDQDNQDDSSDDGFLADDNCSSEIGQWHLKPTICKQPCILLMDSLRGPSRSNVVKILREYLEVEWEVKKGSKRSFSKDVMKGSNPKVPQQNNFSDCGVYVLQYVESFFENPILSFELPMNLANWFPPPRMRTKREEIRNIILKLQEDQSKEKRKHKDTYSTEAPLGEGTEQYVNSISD
SENP7 inh = SENP7 protease inhibitors, primary screen, biochemical, luminescence, uHTS | recombinant SENP7, Z-RLRGG-aminoluciferin luminescence, 40 min | inhibition, % at 5 µM | 330,000 compounds, 1.5% hits | AID 434973, 2010;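 active = inhibition above about 50% at the single test dose, limit read from the data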;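 also: plate controls were DMSO with enzyme for no effect and no enzyme buffer wells for full effect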
SENP8 block-2 = SENP8 protease inhibitors, primary screen, biochemical, luminescence; Sentrin-specific protease 8 (Homo sapiens), Q96LD8; purified SENP8, Z-RLRGG-aminoluciferin cleavage; inhibition, % at 10 µM; 330,000 compounds, 1.2% hits; AID 2540, 2010; in the data active = inhibition above about 50%
* hit, by the source's call; · = no result given.

SMILES	SENP1 FRET inh	SENP8 block-1	Platelet DG rel	SENP6 inh	SENP7 inh	SENP8 block-2
Cc1[nH]c(=O)c(C#N)c(C)c1CSc1ncccn1	-2	-72	50*	-4	0	0
CCc1ccc(/C=C\C(=O)N2CCc3ccccc3C2)cc1	0	27	16	61*	45	47
CS(=O)(=O)N(CC(=O)Nc1ccc(S(=O)(=O)N2CCCC2)cc1)c1cccc(F)c1	3	18	-2	0	-2	-9
Cc1ccccc1Cn1nnc(-c2ccc(C(=O)O)cc2)n1	0	0	0	-9	0	-9
Cc1ccc(Cc2nc(-c3cccnc3)no2)cc1	1	4	2	-18	-1	-4
Cc1cccc(-n2cnc3sc(C)c(C)c3c2=O)c1	0	7	-3	6	1	-13
CCCCCc1ccc(-c2cn(Cc3ccc(C(=O)c4ccccc4)cc3)nn2)cc1	1	20	-2	8	8	0
Cc1ccccc1-c1nnc(-c2cccs2)o1	3	-145	11	82*	55*	55*
C=CCOc1c(Br)cc(/C=C2/C(=O)ON=C2C)cc1OC	2	32*	-7	8	1	-3
CCc1nc2c(OCc3cc(Cl)cc(Cl)c3)cccn2c1N(C)C(=O)Nc1ccccc1OC	-5	5	·	·	·	·
O=[N+]([O-])c1ccccc1NCCNc1ncc(C(F)(F)F)cc1Cl	3	30	-5	-15	-1	-15
O=C(Nc1nc2cc3c(cc2s1)OCCO3)c1ccc([N+](=O)[O-])o1	1	-22	11	87*	88*	74*
COc1ccc(NC(=O)n2ncc3c(C)cccc32)cc1OC	3	27	5	38	18	25
Cc1ccc(C)c(NC(=O)c2cnn3ccccc23)c1	-1	-1	39	-3	1	-2
Cc1ccc(C(=O)C(C)OC(=O)c2cc(=O)[nH]c3ccccc23)cc1 (stereo not drawn)	3	-227	-35	-3	2	-8
COc1nc(-c2ccccc2)ccc1-c1noc(-c2cccs2)n1	-34	-170	-3	-50	-4	-30
O=C(O)c1ccc(N/N=C/C2=Cc3ccccc3OC2)cc1	-81	-231	31	101*	99*	98*
O=C1C(Cl)=C(NCc2ccco2)C(=O)c2ccccc21	2	46*	·	·	·	·
COc1cccc2c1C(=N)c1c(O)c3c(c(O)c1C2=O)CC(O)(C(C)=O)CC3OC1CC(N)C(O)C(C)O1 (stereo not drawn)	12	38	·	·	·	·
Cc1nc2ccc(C(=O)N3CCC(O)(Cc4ccccc4)CC3)cn2c1N(C)C(=O)CCc1ccccc1	1	-27	·	·	·	·
O=c1c2ccccc2sc2c(CO)ccc(NCCN3CCCCC3)c12	27	41*	·	·	·	·
Nc1ccc(N2CCCCCC2)cc1	·	·	·	52*	26	23
C(=N\Nc1nc2ccccc2[nH]1)/c1ccccn1	1	13	62*	·	·	·
Cc1nc2ccccn2c(=O)c1NC(=O)COc1ccccc1	-2	-68	·	·	·	·
COc1ccc2nc(NC(=O)C3CC(=O)N(c4ccccc4)C3)sc2c1 (stereo not drawn)	-2	5	0	-10	-5	-4
SMILES	SENP1 FRET inh	SENP8 block-1	Platelet DG rel	SENP6 inh	SENP7 inh	SENP8 block-2
CC(C)c1cc(C(=O)N2CCCC(N3CCN(c4ccc(F)cc4)CC3)C2)n(C)n1 (stereo not drawn)	1	21	2	-13	1	-8
CSc1cccc(NC(=O)Nc2ccc(Cl)cc2)c1	4	23	-5	-19	0	-1
COc1ccc(-c2ccn(-c3cccc(F)n3)n2)cc1	-16	-182	·	2	4	8
O=C(OCCOc1ccccc1F)c1cccc(S(=O)(=O)N2CCOCC2)c1	1	22	·	-1	-7	6
CC1(N=Cc2cc(Cl)ccc2O)COP(=O)(NC2CCCC2)OC1 (stereo not drawn)	-14	-1	·	·	·	·
O=S(=O)(Nc1ccc(-c2nc3cccnc3s2)cc1)c1cc(F)ccc1F	-122	-443	-5	59*	-3	24
O=C1C(=O)c2c(C(=O)c3ccccc3)coc2-c2ccccc21	4	61*	-1	37	8	5
COc1cc2c(cc1OC)C1=C(C#N)CN(CC(=O)O)CN1CC2	-84	-319	52*	-2	9	8
COc1ccc(/C=C2\SC(=S)N(CCC(=O)N3CCOCC3)C2=O)cc1	-21	19	-35	-17	-13	-20
O=C(Nc1cccc(NC(=O)c2ccccc2Cl)c1)c1ccco1	0	13	59*	-24	8	-10
CC(=O)CSc1ccc(-c2nc3cc(C)c(C)cc3[nH]2)cn1	-4	-421	-11	34	29	18
COc1ccc2c(c1)OC/C(=C/c1cccs1)C2=O	-1	-6	5	94*	96*	89*
Cn1c(N=NC(=O)c2ccccc2)c(O)c2ccccc21	1	24	-5	70*	49	41
C=C(C)C(=O)Oc1ccc(N=Nc2ccc(C)cc2)ccc1=O	34*	36	·	·	·	·
CCNC(=O)c1cc2c(c(-c3cccc(-c4ccccc4F)c3)n1)[C@H](CCO)N(C(=O)CC)C2	2	12	·	·	·	·
Cc1ccccc1C(=O)Nc1sc2c(c1C(=O)O)CCC2	2	-56	-4	70*	-8	57*
CCN(CC)S(=O)(=O)c1ccc(N2CC(C(=O)N3CCOCC3)CC2=O)cc1 (stereo not drawn)	-1	0	·	-14	0	-2
O=[N+]([O-])c1ccc(Sc2cccc[n+]2[O-])c2nonc12	41*	15	20	·	·	·
Cc1nc2ccc(-c3nc4ccccc4[nH]3)cc2[nH]1	1	-188	3	57*	49	16
O=C(CNC(=O)c1cccnc1)N=Nc1c(O)[nH]c2c(Br)cc(Br)cc12	1	44*	1	9	11	-4
C[C@@H]1CN([C@H](C)CO)C(=O)CCCn2nncc2CO[C@H]1CN(C)Cc1cccc(C(F)(F)F)c1	-2	10	·	·	·	·
COC(=O)c1cn(C(=O)c2cccc(Br)c2)c2ccccc12	4	-2	8	11	0	7
O=C1C(Cl)=C(Nc2ccc(O)cc2)C(=O)c2ccccc21	1	41*	1	26	0	11
O=C(Nc1cnc2ccccc2c1)c1ccco1	4	4	·	70*	70*	43
COC(=O)Nc1nnc(-c2ccccc2OC)s1	-9	-168	-8	42	67*	33
